Among the data in ChEMBL document CHEMBL1141674, “Effects of 3-(4'-geranyloxy-3'-methoxyphenyl)-2-trans propenoic acid and its ester derivatives on biofilm formation by two oral pathogens, Porphyromonas gingivalis and Streptococcus mutans” (2008) are Activity and MIC values, retold here.

Values after ≈ are worked out from the molar mass of the structure shown. Active and inactive are the calls of the source. No cut-off for these calls is given here.

In assay [1] the test system is Porphyromonas gingivalis. In words: Antimicrobial activity against Porphyromonas gingivalis ATCC 33277 assessed as bacterial growth at 15.6 ug/ml after 4 hrs by XTT assay relative to control. Format: functional. Conditions: in the assay text read “after 48 hrs by absorbance at 660 nm” for “after 4 hrs by XTT assay”. A general note: Tetrazolium assays rely on reduction of a dye to a coloured formazan, in cell work by metabolically active cells.

Assay [2] concerns Streptococcus mutans. The assay can be described thus: Antimicrobial activity against Streptococcus mutans ATCC 25175 assessed as effect on bacterial growth after 4 hrs by XTT assay relative to control. Format: functional, organism-based.
Assay [3] deals with Porphyromonas gingivalis. The assay can be described thus: Antimicrobial activity against Porphyromonas gingivalis ATCC 33277 assessed as bacterial growth at 31.2 ug/ml after 4 hrs by XTT assay relative to control. It is filed as functional. The conditions noted are these: in the assay text read “after 48 hrs by absorbance at 660 nm” for “after 4 hrs by XTT assay”.
In assay [4] the test system is Porphyromonas gingivalis. The assay can be described thus: Antimicrobial activity against Porphyromonas gingivalis ATCC 33277 assessed as bacterial growth at 3.9 ug/ml after 4 hrs by XTT assay relative to control. Format: functional. The gist of the method:
(§1)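 P. gingivalis biofilms were pre-grown for 48 h (24 h THB-HK culture diluted to OD660 0.07, 37 °C, anaerobic). They were then exposed to compound dilutions for 4 h at 37 °C under anaerobiosis. Viability was read by XTT reduction: fresh reagent of 12.5 parts XTT (1 mg/ml stock in PBS) to 1 part menadione (1 mM stock in acetone), 1 h at 37 °C, A490.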

The test system of assay [5] is Porphyromonas gingivalis. In words: Antimicrobial activity against Porphyromonas gingivalis ATCC 33277 assessed as bacterial growth at 7.8 ug/ml after 4 hrs by XTT assay relative to control. It is filed as functional. A digest of the protocol:
as §1

In assay [6] the test system is Porphyromonas gingivalis. The assay can be described thus: Antimicrobial activity against Porphyromonas gingivalis ATCC 33277 assessed as bacterial growth at 62.5 ug/ml after 4 hrs by XTT assay relative to control. Format: functional. The conditions noted are these: in the assay text read “after 48 hrs by absorbance at 660 nm” for “after 4 hrs by XTT assay”.
For assay [7], the system named is Porphyromonas gingivalis. In words: Antimicrobial activity against Porphyromonas gingivalis ATCC 33277 assessed as bacterial growth at 125 ug/ml after 48 hrs by absorbance at 660 nm relative to control.
Assay [8] has as its system Porphyromonas gingivalis. In words: Antimicrobial activity against Porphyromonas gingivalis ATCC 33277 assessed as inhibition of biofilm formation at 31.3 ug/ml after 48 hrs. It is filed as functional. Further details: scale not given: the % may be the effect or the level left. A digest of the protocol:
(§2)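 A 24 h P. gingivalis culture in THB-HK was diluted to OD660 0.07 and mixed 1:1 with serial compound dilutions in THB-HK; untreated wells served as controls. Plates were held 48 h at 37 °C anaerobically and growth was read at A660. Washed biofilms were stained with 0.04% crystal violet for 15 min, eluted with 95% ethanol and read at A550. Triplicates; mean ± SD of two independent experiments.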

Assay [9] concerns Porphyromonas gingivalis. The assay can be described thus: Antimicrobial activity against Porphyromonas gingivalis ATCC 33277 assessed as bacterial growth at 125 ug/ml after 4 hrs by XTT assay relative to control. The conditions noted are these: in the assay text read “after 48 hrs by absorbance at 660 nm” for “after 4 hrs by XTT assay”. It is filed as functional.
In assay [10] the test system is Streptococcus mutans. In words: Antimicrobial activity against Streptococcus mutans ATCC 25175 assessed as inhibition of biofilm formation at 3.9 ug/ml after 48 hrs. It is filed as functional, organism-based.
Assay [11] relates to Porphyromonas gingivalis. In words: Antimicrobial activity against Porphyromonas gingivalis ATCC 33277 assessed as bacterial growth at 15.6 ug/ml after 48 hrs by absorbance at 660 nm relative to control.
The subject of assay [12] is Streptococcus mutans. The assay can be described thus: Antimicrobial activity against Streptococcus mutans ATCC 25175 assessed as inhibition of biofilm formation after 48 hrs. It is filed as functional. Conditions: ATCC 25175, 48 h.
Assay [13] deals with Porphyromonas gingivalis. In words: Antimicrobial activity against Porphyromonas gingivalis ATCC 33277 assessed as inhibition of biofilm formation after 48 hrs. It is filed as functional. Conditions: ATCC 33277, 48 h. The gist of the method:
as §2

In assay [14] the test system is Porphyromonas gingivalis. The assay can be described thus: Antimicrobial activity against Porphyromonas gingivalis ATCC 33277 assessed as bacterial growth at 31.2 ug/ml after 48 hrs by absorbance at 660 nm relative to control.
The subject of assay [15] is Porphyromonas gingivalis. In words: Antimicrobial activity against Porphyromonas gingivalis ATCC 33277 assessed as bacterial growth at 62.5 ug/ml after 48 hrs by absorbance at 660 nm relative to control.

On to `O=C1C=C(O)C(=O)c2ccccc21` [LAWSONE], for which the Activity in [1] is given as 92%; in assay [3], 86%; in assay [4], 103%; in assay [5] it was 100%; in assay [6], 79%; in assay [7] it was 49%. In addition, the outcome in assay [2] was inactive.
As to `COc1cc(/C=C/C(=O)O)ccc1OC/C=C(\C)CCC=C(C)C`, the Activity was 80% in [8]; 13% in [9]; 15% in assay [3]; 34% in [11]; 81% in assay [4]; 68% in [5]. In assay [6], the Activity came to 9%. Also, the result in [2] was inactive. In [10], the result was Active.
Take `N=C(NCCCCCCNC(=N)NC(=N)Nc1ccc(Cl)cc1)NC(=N)Nc1ccc(Cl)cc1` [CHLORHEXIDINE]: the MIC worked out at 3 µM (≈ 1.52 µg/mL) in assay [12] and 6 µM (≈ 3.03 µg/mL) in [13].
On to `COc1cc(/C=C/C(=O)OC2=CC(=O)c3ccccc3C2=O)ccc1OC/C=C(\C)CCC=C(C)C`, for which the Activity is recorded as 105% in assay [1]; 17% in [9]; 34% in assay [14]; 110% in assay [4]; 124% in assay [5]; 16% in [6]. In [2], the outcome was inactive.
For `COC(=O)c1ccc(OC(=O)/C=C/c2ccc(OC/C=C(\C)CCC=C(C)C)c(OC)c2)c(OC)c1`, the Activity was 76% in assay [1]; 72% in assay [3]; 49% in [15]; 98% in assay [4]; 87% in assay [5]; 40% in [7]. Further, in assay [2], the outcome was inactive.
Consider `COc1cc(/C=C/C(=O)Oc2ccccc2OC)ccc1OC/C=C(\C)CCC=C(C)C`, for which the Activity stood at 22% in assay [1]; 32% in assay [9]; 28% in assay [3]; 61% in [4]; 25% in assay [5]; 25% in assay [6]. In addition, the result in [2] was inactive.
In the case of `Oc1ccc(O)cc1` [HYDROQUINONE], the Activity is on record as 15% in assay [1]; 17% in assay [3]; 45% in assay [4]; 27% in assay [5]; 13% in assay [6]; 14% in [7]. The outcome in assay [2] was inactive.
